# Most compounds without a hit are left out; they make up all but 1.6% or so of the library.
# Tb MetRS inh – T. brucei MetRS inhibitors, primary screen, biochemical, luminescence; AID 624268, 2012; purified T. brucei MetRS, ATP depletion, Kinase-Glo luminescence; inhibition, % at 11.9 µM; methionyl-tRNA synthetase (Trypanosoma brucei brucei); hit rate 0.4% among 360,000;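 active = inhibition above a per-plate cutoff of the control wells' mean inhibition plus 3 SD, cut at about 5.5% in these data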;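 also: 0% = DMSO wells median and 100% = median of wells with control inhibitor compound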
#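 Measured by: Kinase-Glo luciferase luminescence reporting remaining unconsumed ATP. Material: purified T. brucei MetRS enzyme. Doses: 11.9 µM compound single dose, 0.9% DMSO. Medium: HEPES buffer containing pyrophosphatase, BSA, spermine, DTT. Times: 15 min preincubation, 2 h reaction, all 25 °C. Reagent: methionine, ATP and bulk E. coli tRNA.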
# Arr AP2 block – inhibitors of beta-arrestin/AP2 binding, primary screen, biochemical, GPCR trafficking, flow cytometry | beta-arrestin 1 C-terminal peptide binding to AP2 beta2-adaptin appendage (human) | FITC-arrestin peptide / GST-AP2 beads; AP2 beta2 appendage carries R879A mutation | inhibition, % at 10 µM | hit rate 0.31% among 340,000;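 active = inhibition above a set limit, near 3 SD of compounds lacking own fluorescence, cut at about 54% in these data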;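 also: plate controls were DMSO wells for no effect and 5 µM unlabelled arrestin peptide for full effect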
#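 System: GST-AP2 R879A glutathione beads; medium: PBS, Tween 20 0.05%, BSA 0.1%; reagent: fluorescein-tagged arrestin peptide at 50 nM final; schedule: pre-incubation 12 min, peptide binding 1 h, room temperature; detection: flow cytometry, FL1 (488/535 nm); read-out: inhibition as reduced fluorescein signal on beads, percent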
# SKN-1 inh – suppressors of acrylamide-induced Pgst-4::GFP reporter in worms, primary screen, SKN-1 inhibitor project, whole organism, uHTS, GFP/RFP fluorescence ratio, strain VP596. hit rate 0.49% among 360,000. inhibition, % at 21.8 µM. AID 624304, 2012. C. elegans VP596 Pgst-4::GFP/RFP ratio, 24 h;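 active = interference check ratio from 0.5 to 1.5 plus GFP to RFP signal ratio inhibition reaching or exceeding a fixed threshold, cut at about 30% in these data, passing the limit was not always enough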
# MT1-MMP act inh – blockers of MT1-MMP proenzyme processing, primary screen, HT1080 RFP-PRO-GFP cells, GFP/RFP fluorescence. Matrix metalloproteinase-14 (Homo sapiens), P50281. GFP/RFP ratio fluorescence, overnight; percent of plate control window, DMSO zero. GFP/RFP ratio change, % at 20 µM. hit rate 0.061% among 360,000. AID 651647, 2012;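 active = GFP/RFP ratio change of at least 30% with cell ATP level not reduced by more than half and red fluorescence within 50% of control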
#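 system = RFP-PRO-GFP reporter HT1080 cells | dosing = 20 µM single dose, 1% DMSO | timing = overnight cell settling, then overnight compound exposure, 37 °C, 5% CO2 | read-out basis = GFP/RFP fluorescence ratio | controls = DMSO and RFP-L50D-GFP cell wells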
# Rin1 Abl inh – inhibitors of Rin1-Abl protein binding, primary screen, biochemical, TR-FRET; Tyrosine-protein kinase ABL1 (Homo sapiens) + Ras and Rab interactor 1 (Homo sapiens), …; inhibition, % at 7.35 µM; hit rate 0.4% among 360,000; in the data active = inhibition above about 5%, passing the limit was not always enough
# Target sequence (P00519 whole entry, looked up): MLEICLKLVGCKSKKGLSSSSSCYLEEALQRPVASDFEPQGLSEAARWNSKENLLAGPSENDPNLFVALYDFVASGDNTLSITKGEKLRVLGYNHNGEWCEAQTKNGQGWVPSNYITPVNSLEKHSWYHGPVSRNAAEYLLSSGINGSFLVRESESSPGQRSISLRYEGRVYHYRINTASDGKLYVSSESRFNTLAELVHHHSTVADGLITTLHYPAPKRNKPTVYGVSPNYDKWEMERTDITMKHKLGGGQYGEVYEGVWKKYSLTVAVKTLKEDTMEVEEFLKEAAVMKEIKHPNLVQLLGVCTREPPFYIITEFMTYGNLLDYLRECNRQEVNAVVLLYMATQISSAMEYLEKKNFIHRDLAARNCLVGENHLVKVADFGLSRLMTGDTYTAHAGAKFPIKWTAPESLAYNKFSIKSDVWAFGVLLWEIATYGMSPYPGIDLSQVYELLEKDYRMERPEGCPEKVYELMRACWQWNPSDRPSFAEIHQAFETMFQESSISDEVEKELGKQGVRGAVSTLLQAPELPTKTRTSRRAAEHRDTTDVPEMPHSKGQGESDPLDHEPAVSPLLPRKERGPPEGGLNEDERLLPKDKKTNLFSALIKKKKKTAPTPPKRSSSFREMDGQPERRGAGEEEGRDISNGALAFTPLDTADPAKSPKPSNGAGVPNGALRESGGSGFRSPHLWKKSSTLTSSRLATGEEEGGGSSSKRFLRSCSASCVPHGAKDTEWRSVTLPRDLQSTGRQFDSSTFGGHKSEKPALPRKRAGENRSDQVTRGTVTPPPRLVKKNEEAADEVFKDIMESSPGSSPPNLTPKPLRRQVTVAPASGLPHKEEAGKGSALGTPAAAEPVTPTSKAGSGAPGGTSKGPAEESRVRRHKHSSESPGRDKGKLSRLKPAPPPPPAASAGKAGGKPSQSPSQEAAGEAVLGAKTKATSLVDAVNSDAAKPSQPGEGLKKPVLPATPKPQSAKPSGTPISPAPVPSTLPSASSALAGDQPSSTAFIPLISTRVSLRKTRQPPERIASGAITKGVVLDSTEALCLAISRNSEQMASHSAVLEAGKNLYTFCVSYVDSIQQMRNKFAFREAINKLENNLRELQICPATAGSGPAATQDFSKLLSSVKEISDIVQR
# Target sequence (Q13671 whole entry, looked up): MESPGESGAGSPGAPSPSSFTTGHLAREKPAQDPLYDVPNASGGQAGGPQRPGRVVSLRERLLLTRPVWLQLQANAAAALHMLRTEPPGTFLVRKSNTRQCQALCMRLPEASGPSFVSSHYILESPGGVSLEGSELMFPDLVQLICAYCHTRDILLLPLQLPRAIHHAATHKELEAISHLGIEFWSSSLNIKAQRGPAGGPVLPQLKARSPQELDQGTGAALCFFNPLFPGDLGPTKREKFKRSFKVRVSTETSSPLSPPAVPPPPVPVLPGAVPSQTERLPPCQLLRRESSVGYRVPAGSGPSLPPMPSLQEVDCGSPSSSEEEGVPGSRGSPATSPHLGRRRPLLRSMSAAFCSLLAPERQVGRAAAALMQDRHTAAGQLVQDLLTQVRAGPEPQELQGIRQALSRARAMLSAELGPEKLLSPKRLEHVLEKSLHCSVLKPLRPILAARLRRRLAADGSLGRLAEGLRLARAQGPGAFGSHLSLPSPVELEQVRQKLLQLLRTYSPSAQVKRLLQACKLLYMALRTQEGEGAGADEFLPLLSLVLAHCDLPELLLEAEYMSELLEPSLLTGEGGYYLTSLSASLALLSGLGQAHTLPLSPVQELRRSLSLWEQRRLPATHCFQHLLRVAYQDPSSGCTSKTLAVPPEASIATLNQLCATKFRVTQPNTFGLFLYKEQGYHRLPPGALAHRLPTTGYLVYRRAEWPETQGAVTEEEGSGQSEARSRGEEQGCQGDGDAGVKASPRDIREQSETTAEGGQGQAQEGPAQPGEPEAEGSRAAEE
# Rin1-Abl confirm – Rin1-Abl binding inhibitor retest, confirmation, biochemical, TR-FRET | purified proteins | shares compounds with Rin1 Abl inh | hit rate 49% among 1,300 | AID 602124, 2011 | inhibition, % at 7.35 µM
# GFP quencher – GFP fluorescence inhibitors and quenchers, artefact control for Rin1-Abl interaction inhibitor project, biochemical; shares compounds with Rin1 Abl inh; inhibitors/quenchers counterscreen; inhibition, % at 6.75 µM; hit rate 8.5% among 1,300; AID 602125, 2011;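 also: ABL1-eGFP fusion protein alone without its partner RIN1-SBP; 0% = protein with vehicle and 100% = wells lacking protein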
# GFP quench dose – GFP fluorescence inhibitors and quenchers, dose response, artefact control for Rin1-Abl interaction inhibitor project, biochemical | shares compounds with Rin1 Abl inh | GFP fluorescence interference/quenching counterscreen | IC50, µM | 230 tested, under 10 active; call rule not given here;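 also: ABL1-eGFP fusion protein alone without its RIN1 binding partner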
# The depositor's hits bear a star; . = not tested or not shown. Rule as the data show it, unless noted: active = inhibition above about 6.5%; inactive = the rest.
SMILES,Tb MetRS inh,Arr AP2 block,SKN-1 inh,MT1-MMP act inh,Rin1 Abl inh,Rin1-Abl confirm,GFP quencher,others
COc1ccccc1NC(=O)N(C)C[C@@H]1OCc2cnnn2CCCC(=O)N([C@@H](C)CO)C[C@@H]1C,0,.,3,-2,-1,.,.,
Cc1ccc(S(=O)(=O)N2CC3C(=O)C[C@@H](c4ccccc4)N(S(=O)(=O)c4ccccc4Cl)C3CC2c2ccccc2)cc1 (stereo not given in full),0,.,-6,9,.,.,.,
CN(C)CCN1CCN(C2CN(CCc3ccccc3)S(=O)(=O)C2)CC1 (stereo not given),0,.,7,1,2,.,.,
COc1cc2nc(Nc3ccc(F)cc3)nc(N)c2cc1OC,5,39,-5,15,14*,16*,0,
CCNS(=O)(=O)c1ccc(CCC(=O)O)cc1,-1,12,7,0,8.8*,-1,1,
CCOC(=O)C1(Cc2ccc(OC)cc2)CCN(C(=O)CN2CCCCC2=O)CC1,-1,23,-1,0,9.9*,1,-2,
Cc1ccc(NS(=O)(=O)c2cc(OCC(N)=O)c(C)cc2Cl)cc1C,-1,5,5,7,12*,-1,-1,
O=c1cc(NC2CCCCC2)[nH]c(=O)[nH]1,0,-1,6,-1,1,.,.,
CC(C)C[C@H]1CN(CCCC[C@@H]2CNC(=O)C(=O)N2Cc2ccccc2)C(=O)C(=O)N1CCc1ccccc1,-1,.,-10,4,.,.,.,
CCCc1nc2c3ccccc3ccn2c1Cc1ccccc1,-1,.,5,-1,6,.,.,
O=C(O)c1ccc(COc2ccccc2Cl)cc1,-1,2,-10,-2,5.0*,0,0,
CCOCc1nnc(NC(=O)c2ccco2)s1,0,-12,-2,1,2,.,.,
Cc1cccc(N(Cc2ccccc2)C(=O)c2ccc(S(C)(=O)=O)cc2)c1,0,2,11,-5,8.3*,-2,2,
O=c1cc(-c2ccc(O)cc2)oc2c([C@@H]3O[C@H](CO)[C@@H](O)[C@H](O)[C@H]3O)c(O)c([C@@H]3O[C@H](CO)[C@@H](O)[C@H](O)[C@H]3O)c(O)c12,0,7,-8,4,1,.,.,
CC(=O)Cc1cc(=O)c2c(C)cc(O)c(C3OC(CO)C(O)C(O)C3O)c2o1 (stereo not given),-2,8,-6,5,-2,.,.,
COc1cc2nc(Nc3ccc(C)c(C)c3)nc(N)c2cc1OC,1,-6,16,8,11,.,.,
CCOC(=O)N1CCN(C(=O)CSc2nnc(Cc3cccn3C)n2CCc2ccccc2)CC1,0,-5,10,0,5.7*,-1,-1,
Oc1cc2c(cc1O)C1c3ccc(O)c(O)c3OCC1(O)C2 (stereo not given),-2,48,46,22,31*,31*,20*,
O=C(Nc1nnc(Cc2ccc(Cl)cc2)s1)c1ccco1,-1,25,2,0,7.4*,-1,-1,
N=c1ccn(O)cc1CCc1ccccc1,0,-5,-1,0,17*,22*,0,GFP quench dose=>67
Nc1nc(NC2CCCC2)cc(=O)[nH]1,0,-23,10,-1,18*,24*,1,GFP quench dose=>68
O=C(Nc1ccc(F)cc1)C(CCc1ccccc1)N1CCN(c2cccc(C(F)(F)F)n2)CC1 (stereo not given),0,.,8,-16,.,.,.,
CC1(C(=O)NCc2ccccc2)CSCC(=O)N1Cc1cccc(F)c1 (stereo not given),0,.,0,3,.,.,.,
O=C(C1=COCCO1)N(Cc1nnc(-c2ccccc2Cl)o1)C1CC1,0,7,-6,-4,8.2*,-1,1,
Cn1cccc1Cc1nnc(SCC(=O)N2CCOCC2)n1CCc1ccccc1,0,-4,7,-1,-1,.,.,
SMILES,Tb MetRS inh,Arr AP2 block,SKN-1 inh,MT1-MMP act inh,Rin1 Abl inh,Rin1-Abl confirm,GFP quencher,others
CN(C)Cc1ccccc1CCc1ccccc1,0,-6,15,0,-1,.,.,
O=c1c2cc(O)c(O)cc2oc2cc(O)c(C3OC(CO)C(O)C(O)C3O)c(O)c12 (stereo not given),0,5,-11,9,29*,30*,8.4*,
O=c1cc(-c2ccc(O)c(O)c2)oc2cc(O)c([C@@H]3O[C@H](CO)[C@@H](O)[C@H](O)[C@H]3O)c(O)c12,1,19,8,3,22*,28*,10*,
O=C(O)c1cccc(COc2ccccc2Cl)c1,0,-3,8,-3,2,.,.,
CN(C)CCN(C)C1CN(Cc2ccccc2)S(=O)(=O)C1 (stereo not given),-1,.,7,0,1,.,.,
CC(C)C(=O)Nc1ccc2c(c1)nc(CCN1CCN(c3ccccn3)CC1)n2C,-1,9,31,4,-1,.,.,
Cc1cccc(NS(=O)(=O)c2cc(OCC(N)=O)c(C)cc2Cl)c1,-1,5,3,-3,1,.,.,
O=C(NCCO)c1ccc2nc(-c3ccco3)c(-c3ccco3)nc2c1,1,45,22,-5,10.0*,4,14*,
O=C(c1ccc(CS(=O)c2ccccc2Cl)o1)N1CCN(C2CCCCC2)CC1 (stereo not given),0,.,0,-7,0,.,.,
O=C(C1=COCCO1)N(Cc1nnc(-c2ccc(Cl)cc2)o1)C1CC1,0,-1,6,1,-2,.,.,
CNC(=O)C[C@H]1C(=O)N(CCc2ccccc2)C[C@@H]1Cc1ccccc1,-1,.,-6,3,-2,.,.,
O=S(=O)(Nc1nccs1)c1ccc(Br)cc1,1,18,10,-1,11*,-2,0,
CCCCCn1cnc2c(sc3nc4c(cc32)CSC(C)(C)C4)c1=O,-1,29,9,27,2,.,.,
O=C(NCC(F)(F)F)C1C(=O)Nc2ccccc2C(=O)N1Cc1ccccc1 (stereo not given),0,.,0,-4,.,.,.,
O=C(NCCc1ccccc1)c1ccc2nc(-c3ccco3)c(-c3ccco3)nc2c1,1,26,-3,2,2,.,.,

# From PubChem
